In ChEMBL document CHEMBL4433264, “Novel hydrophilic galactose-conjugated chlorin e6 derivatives for photodynamic therapy and fluorescence imaging” (Bioorg Med Chem Lett, 2019):

How the values were obtained:
[1] = Drug penetration in human HeLa cells at 10 uM measured after 40 mins by fluorescence microscopy; assay type: ADME, cell-based
Outline: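 HeLa cells were incubated for 40 min with compound at 10 μM, alongside untreated cells. Uptake was judged by intracellular red fluorescence under fluorescence microscopy, paired with light micrographs of the same fields.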

[2] = Dark toxicity in human HeLa cells assessed as reduction in cell viability; assay type: cell-based
Outline: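 HeLa cells were grown in DMEM/F12 with 10% FBS, without antibiotics, at 37 °C and 5% CO2, and exposed to compound without irradiation. Live cells were counted by fluorometric microculture cytotoxicity assay (FMCA), with 10 independent microcultures per concentration. Outliers were screened by Grubbs criterion, and IC50 was derived from concentration versus survival index (±SE).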

[3] = Aqueous solubility of the compound by UV spectroscopy; assay type: physicochemical; settings: buffer
HeLa = assay: Phototoxicity in human HeLa cells assessed as reduction in cell viability in presence of irradiation with LED light at 12 J/cm2; assay type: functional, cell-based; settings: light or radiation study
Outline: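 HeLa cells were cultured in DMEM/F12 with 10% FBS, antibiotic-free, at 37 °C and 5% CO2. Compound-treated cells were irradiated with a 660 nm LED at 12 J/cm2. Viable cells were quantified by FMCA using 10 independent microcultures per concentration. Grubbs criterion removed artifacts before IC50 was calculated from concentration versus survival index (±SE).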

[4] = Potency index, ratio of IC50 for dark toxicity in human HeLa cells to IC50 for phototoxicity in human HeLa cells in presence of irradiation with LED light at 12 J/cm2; assay type: cell-based; settings: read-out: Ratio IC50
Outline: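 The index is dark IC50 divided by photoinduced IC50 in HeLa cells. Both IC50 values come from FMCA viability readings (10 microcultures per concentration, Grubbs outlier check, fit of concentration versus survival index). The phototoxicity arm used 660 nm LED irradiation at 12 J/cm2.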

Compound | Drug uptake [1] | IC50 [2] [µM] | solubility [3] | IC50 (HeLa) [nM] | selectivity ratio [4]
C=Cc1c(C)c2cc3nc(c(CC(=O)OC)c4[nH]c(cc5nc(cc1[nH]2)C(C)=C5CC)c(C)c4C(=O)NCCN(C[C@H]1OC(O)[C@H](O)[C@@H](O)[C@H]1O)C[C@H]1OC(O)[C@H](O)[C@@H](O)[C@H]1O)[C@@H](CCC(=O)OC)[C@@H]3C (some centres undefined) | Active | 6.1 | Soluble | 1110 | 
C=Cc1c(C)c2cc3nc(c(CC(=O)OC)c4[nH]c(cc5nc(cc1[nH]2)C(C)=C5CC)c(C)c4C(=O)NCCN(C[C@H]1OC(O)[C@H](O)[C@@H](O)[C@H]1O)C[C@H]1OC(O)[C@H](O)[C@@H](O)[C@H]1O)[C@@H](CCC(=O)NCCN(C[C@H]1OC(O)[C@H](O)[C@@H](O)[C@H]1O)C[C@H]1OC(O)[C@H](O)[C@@H](O)[C@H]1O)[C@@H]3C (some centres undefined) | Active | 59.6 | Soluble | 1570 | 38
C=Cc1c(C)c2cc3nc(c(CC(=O)OC)c4[nH]c(cc5nc(cc1[nH]2)C(C)=C5CC)c(C)c4C(=O)NCCN(C[C@H]1OC(O)[C@H](O)[C@@H](O)[C@H]1O)C[C@H]1OC(O)[C@H](O)[C@@H](O)[C@H]1O)[C@@H](CCC(=O)O)[C@@H]3C (some centres undefined) | Active | 39 | Soluble | 1240 | 31
